Data as given in ChEMBL document CHEMBL4765234 (J Med Chem, 2016).
Values belong to the molecule of their own block, whether it stands above or below them. Active and inactive are the calls of the source. The calls are words filed in the database; no cut-off is given here.

Legend:
[1] = AUC in hyperglycemic Balb/c mouse plasma at […] measured upto 60 mins; format: ADME, organism-based
[2] = Drug metabolism in rat hepatocytes assessed as oxidation by LC-MS/MS analysis; format: ADME, cell-based, Hepatocyte
[3] = Drug metabolism in mouse hepatocytes assessed as N-dealkylation by LC-MS/MS analysis; format: ADME, cell-based, Hepatocyte
[4] = AUC in hyperglycemic Balb/c mouse plasma at 5.6 mg/kg measured upto 60 mins; format: ADME, organism-based; parameters: dose 5.6 mg/kg, time <=60
[5] = AUC in hyperglycemic Balb/c mouse plasma at 3.67 mg/kg measured upto 60 mins; format: ADME, organism-based; parameters: dose 3.67 mg/kg, time <=60
[6] = Drug distribution in C57BL/6 mouse plasma at 3 microg/kg, iv administered as single dose observed at 20 to 40 mins by LC-MS/MS analysis; format: ADME, organism-based; conditions: in vivo, 0.003 mg/kg, time 20-40 min, dose 3 µg/kg
Procedure, shortened: (§1)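 Tracer microdose study in fed male C57BL/6 mice: single 3 μg/kg IV dose in 25% HP-BCD. Mice were killed by cervical dislocation, and spleen, ascending colon, skeletal muscle and plasma were sampled at 20 and 40 min.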

[7] = Drug distribution in C57BL/6 mouse skeletal muscle at 3 microg/kg, iv administered as single dose observed at 20 to 40 mins by LC-MS/MS analysis; format: ADME, organism-based, Skeletal muscle tissue; conditions: in vivo, 0.003 mg/kg, time 20-40 min, dose 3 µg/kg; procedure, shortened: as §1
[8] = Drug metabolism in human hepatocytes assessed as O-dealkylation by measuring 4-((2,3-dihydrospiro[indene-1,4'-piperidine]-1'-yl)methyl)benzoic acid metabolite formation by LC-MS/MS analysis; format: ADME, cell-based, Hepatocyte
[9] = Drug metabolism in rat hepatocytes assessed as O-dealkylation by measuring 4-((2,3-dihydrospiro[indene-1,4'-piperidine]-1'-yl)methyl)benzoic acid metabolite formation by LC-MS/MS analysis; format: ADME, cell-based, Hepatocyte
[10] = Drug metabolism in dog hepatocytes assessed as O-dealkylation by measuring 4-((2,3-dihydrospiro[indene-1,4'-piperidine]-1'-yl)methyl)benzoic acid metabolite formation by LC-MS/MS analysis; format: ADME, cell-based, Canis lupus familiaris, Hepatocyte
[11] = Drug metabolism in mouse hepatocytes assessed as O-dealkylation by measuring 4-((2,3-dihydrospiro[indene-1,4'-piperidine]-1'-yl)methyl)benzoic acid metabolite formation by LC-MS/MS analysis; format: ADME, cell-based, Hepatocyte
[12] = Clearance in rat plasma at 10 mg/kg, po or 3 mg/kg, iv by LC/MS/MS analysis; format: ADME, organism-based
Procedure, shortened: (§2)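 Dosing was oral and intravenous in mice, rats or beagle dogs. Blood was drawn at set time points into EDTA and processed to plasma. Plasma was assayed by LC/MS/MS. Clearance, Cmax and terminal half-life were derived by noncompartmental analysis.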

[13] = Clearance in dog plasma at 5 mg/kg, po or 1 mg/kg, iv by LC/MS/MS analysis; format: ADME, organism-based, Canis lupus familiaris; procedure, shortened: as §2
[14] = Volume of distribution at steady state in mouse at 10 mg/kg, po or 1 mg/kg, iv by LC/MS/MS analysis; format: ADME, organism-based; conditions: in vivo, read-out: Vdss
Procedure, shortened: (§3)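 Mice, rats and beagle dogs dosed; blood drawn at set times into EDTA, processed to plasma and assayed by LC/MS/MS. Parameters (clearance, Vdss, terminal half-life, Cmax, Tmax, oral bioavailability) derived by noncompartmental analysis.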

[15] = Volume of distribution at steady state in rat at 10 mg/kg, po or 3 mg/kg, iv by LC/MS/MS analysis; format: ADME, organism-based; conditions: in vivo, read-out: Vdss; procedure, shortened: as §3
[16] = Half-life in mouse at 10 mg/kg, po or 1 mg/kg, iv by LC/MS/MS analysis; format: ADME, organism-based; conditions: in vivo; procedure, shortened: as §3
[17] = Cmax in rat plasma at 10 mg/kg, po or 3 mg/kg, iv by LC/MS/MS analysis; format: ADME, organism-based; parameters: dose 10 mg/kg; procedure, shortened: as §2
[18] = Cmax in dog plasma at 5 mg/kg, po or 1 mg/kg, iv by LC/MS/MS analysis; format: ADME, organism-based, Canis lupus familiaris; parameters: dose 5 mg/kg; procedure, shortened: as §2
[19] = Oral bioavailability in rat at 10 mg/kg by LC/MS/MS analysis; format: ADME, organism-based; conditions: in vivo; procedure, shortened: as §3
[20] = Oral bioavailability in mouse at 10 mg/kg by LC/MS/MS analysis; format: ADME, organism-based; conditions: in vivo; procedure, shortened: as §3
[21] = Oral bioavailability in dog at 5 mg/kg by LC/MS/MS analysis; format: ADME, organism-based, Canis lupus familiaris; conditions: in vivo; procedure, shortened: as §3
[22] = Elimination half-life in dog plasma at 5 mg/kg, po or 1 mg/kg, iv by LC/MS/MS analysis; format: ADME, organism-based, Canis lupus familiaris; procedure, shortened: as §2
[23] = target: Free fatty acid receptor 1 (Mus musculus) (UniProt Q76JU9); assay: Agonist activity at GPR40 in mouse pancreatic islets assessed as induction of glucose-mediated insulin secretion measured after 90 mins in EBSS buffer by ELISA; conditions: filed as agonist
Chain of Free fatty acid receptor 1 (Mus musculus) (Q76JU9 whole entry): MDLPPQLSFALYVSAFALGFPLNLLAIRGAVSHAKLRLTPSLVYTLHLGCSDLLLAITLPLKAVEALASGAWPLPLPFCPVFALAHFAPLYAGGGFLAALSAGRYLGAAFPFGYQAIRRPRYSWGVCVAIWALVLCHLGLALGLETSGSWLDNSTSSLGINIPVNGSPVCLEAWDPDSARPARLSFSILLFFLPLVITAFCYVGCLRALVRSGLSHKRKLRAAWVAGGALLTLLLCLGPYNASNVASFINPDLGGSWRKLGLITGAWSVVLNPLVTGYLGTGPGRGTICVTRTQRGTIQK

[24] = Elimination half-life in mouse plasma at 10 mg/kg, po or 1 mg/kg, iv by LC/MS/MS analysis; conditions: read-out: beta t1/2 (converted)
[25] = Drug metabolism in dog hepatocytes assessed as demethylation by LC-MS/MS analysis; format: ADME, cell-based, Canis lupus familiaris, Hepatocyte
[26] = AUC in hyperglycemic Balb/c mouse plasma at 5 mg/kg measured upto 60 mins; format: ADME, organism-based; parameters: dose 5 mg/kg, time <=60
[27] = Drug metabolism in dog urine assessed as metabolite formation by LC-MS/MS analysis; format: ADME, tissue-based, Canis lupus familiaris
[28] = Cmax in type 2 diabetic mellitus human at 270 mg, po administered as single dose; format: ADME, organism-based; parameters: route oral, dose 270 mg; conditions: in vivo
Procedure, shortened: (§4)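 Type 2 diabetic subjects each received a single oral dose. Plasma drug levels were followed over time. Parameters were derived by noncompartmental analysis and reported as geometric means with CV%. CL/F is apparent total clearance and Vz/F is apparent terminal-phase volume.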

[29] = Half life in type 2 diabetic mellitus human at 270 mg, po administered as single dose; format: ADME, organism-based; conditions: in vivo; procedure, shortened: as §4
[30] = AUC ( 0 to infinity) in type 2 diabetic mellitus human at 270 mg, po administered as single dose; format: ADME, organism-based; parameters: time infinity, route oral, dose 270 mg; conditions: in vivo; procedure, shortened: as §4
[31] = Apparent volume of distribution in type 2 diabetic mellitus human at 270 mg, po administered as single dose; format: ADME, organism-based; conditions: in vivo, read-out: Vz/F; procedure, shortened: as §4
[32] = Cmax in type 2 diabetic mellitus human at 540 mg, po administered as single dose; format: ADME, organism-based; parameters: route oral, dose 540 mg; conditions: in vivo; procedure, shortened: as §4
[33] = Tmax in type 2 diabetic mellitus human at 540 mg, po administered as single dose; format: ADME, organism-based; conditions: in vivo
Procedure, shortened: (§5)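 Single oral dose given to type 2 diabetic subjects; plasma drug levels followed over time. Cmax, Tmax, terminal half-life, AUC(0−∞), CL/F and Vz/F obtained by noncompartmental analysis and reported as geometric means with CV%.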

[34] = Half life in type 2 diabetic mellitus human at 540 mg, po administered as single dose; format: ADME, organism-based; conditions: in vivo
[35] = AUC ( 0 to infinity) in type 2 diabetic mellitus human at 540 mg, po administered as single dose; format: ADME, organism-based; parameters: route oral, time infinity, dose 540 mg; conditions: in vivo; procedure, shortened: as §4
[36] = Apparent volume of distribution in type 2 diabetic mellitus human at 540 mg, po administered as single dose; format: ADME, organism-based; conditions: in vivo, read-out: Vz/F; procedure, shortened: as §4
[37] = Tmax in type 2 diabetic mellitus human at 1080 mg, po administered as single dose; format: ADME, organism-based; conditions: in vivo; procedure, shortened: as §5
[38] = Half life in type 2 diabetic mellitus human at 1080 mg, po administered as single dose; format: ADME, organism-based; conditions: in vivo; procedure, shortened: as §4
[39] = AUC ( 0 to infinity) in type 2 diabetic mellitus human at 1080 mg, po administered as single dose; format: ADME, organism-based; parameters: time infinity, route oral, dose 1080 mg; conditions: in vivo; procedure, shortened: as §4
[40] = Apparent clearance in type 2 diabetic mellitus human at 1080 mg, po administered as single dose; format: ADME, organism-based; conditions: in vivo; procedure, shortened: as §4
[41] = Apparent volume of distribution in type 2 diabetic mellitus human at 1080 mg, po administered as single dose; format: ADME, organism-based; conditions: in vivo, read-out: Vz/F; procedure, shortened: as §4

Structure (SMILES): CC#C[C@@H](CC(=O)O)c1ccc(OCc2ccc(CN3CCC4(CC3)CN(C)c3ccccc34)cc2)cc1
- AUC at 1 h [1]: 1030 ng·h/mL

Structure (SMILES): CC#C[C@@H](CC(=O)O)c1ccc(OCc2ccc(CN3CCC4(CCc5ccccc54)CC3)s2)cc1
- Drug metabolism [2]: Metabolite_Detected
- Drug metabolism [3]: Metabolite_Detected
- AUC at 1 h [4]: 898 ng·h/mL

Structure (SMILES): CC#C[C@@H](CC(=O)O)c1ccc(OCc2ccc(CN3CCC4(C=Cc5ccccc54)CC3)s2)cc1
- AUC at 1 h [5]: 1060 ng·h/mL
- Drug uptake [6]: Active
- Drug uptake [7]: Active

Structure (SMILES): CC#C[C@@H](CC(=O)O)c1ccc(OCc2ccc(CN3CCC4(C=Cc5ccccc54)CC3)cc2)cc1 [LY2881835]
- Drug metabolism [8]: Metabolite_Detected
- Drug metabolism [9]: Metabolite_Detected
- Drug metabolism [10]: Metabolite_Detected
- Drug metabolism [11]: Metabolite_Detected
- clearance [12]: 11.6 mL/min/kg
- clearance [13]: 4.9 mL/min/kg
- Vd [14]: 1.4 L/kg
- Vd [15]: 0.4 L/kg
- half-life [16]: 2.1 h
- Cmax [17]: 11200 ng/mL
- Cmax [18]: 2860 ng/mL
- bioavailability [19]: 71%
- bioavailability [20]: 64%
- bioavailability [21]: 74%
- half-life [22]: 5.05 h
- Activity [23]: Active
- half-life [24]: 2 h

- Drug metabolism [25]: Metabolite_Detected
- AUC at 1 h [26]: 4930 ng·h/mL
- Drug metabolism [27]: Metabolite_Notdetected
- Cmax [28]: 2000 ng/mL
- half-life [29]: 12.1 h
- AUC(0-inf) [30]: 19400 ng·h/mL
- Vd/F [31]: 244 L
- Cmax [32]: 3780 ng/mL
- Tmax [33]: 4 h
- half-life [34]: 14.5 h
- AUC(0-inf) [35]: 41400 ng·h/mL
- Vd/F [36]: 273 L
- Tmax [37]: 4 h
- half-life [38]: 22.4 h
- AUC(0-inf) [39]: 97300 ng·h/mL
- CL/F [40]: 185 mL/min
- Vd/F [41]: 358 L
Structure (SMILES): CC#C[C@@H](CC(=O)O)c1ccc(OCc2ccc(CN3CCCc4cccc(OC)c43)s2)cc1
